Assay results from ChEMBL document CHEMBL4190346, “Structure-based design, synthesis, and biological evaluation of withaferin A-analogues as potent apoptotic inducers” (Eur J Med Chem, 2017).
Activity calls are given as the source filed them. No cut-off for these calls is given here.

Legend:
HeLa [1] = assay: Cytotoxicity against human HeLa cells assessed as reduction in cell viability using compound addition to cell culture cells in lag phase of growth and incubated for 48 hrs by MTT assay; assay type: functional, cell-based; conditions: Homo sapiens, HeLa, 48 h; read-out: IC50
HeLa [2] = assay: Induction of cell cycle arrest in human HeLa cells assessed increase in subG1 phase accumulation at 24 uM incubated for 12 hrs by 33342 propidium iodide based flow cytometry relative to untreated control; assay type: functional
HeLa [3] = assay: Induction of apoptosis in human HeLa cells assessed as increase in caspase-3 activity by measuring pNA release level at 16 uM incubated for 4 hrs using c-DEVD-pNA substrate by colorimetric assay; assay type: functional
How it was run: (§1)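 HeLa cells in DMEM with 10% FBS were exposed for 4 h (fixed 24 or 32 level for 8 h). Staurosporine for 4 h served as the positive control. Cells were lysed at 4 °C for 10 min and centrifuged, and supernatant protein was measured by Bradford. Caspase-3 activity was read colorimetrically as nmol pNA/min/mL, with treated/untreated OD ratios. Values are means ± SD of three independent experiments in triplicate.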

HeLa [4] = assay: Induction of cell cycle arrest in human HeLa cells assessed increase in subG1 phase accumulation at 24 uM incubated for 12 hrs by 33342 propidium iodide based flow cytometry relative to Withaferin A; assay type: functional
How it was run: (§2)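 HeLa cells (1–2 × 10^6 per well) were exposed for 12 h at 24 µM, or at 16 µM over a time course. Adherent and floating cells were pooled, washed in ice-cold PBS, and fixed/permeabilized overnight in ice-cold 70% ethanol. DNA was stained with propidium iodide and G1, G2/M and sub-G1 (hypoploid) fractions were read by flow cytometry. Results are from ≥3 independent experiments in triplicate.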

MCF7 [5] = assay: Cytotoxicity against human MCF7 cells assessed as reduction in cell viability using compound addition to cell culture cells in log phase of growth and incubated for 48 hrs by MTT assay; assay type: functional, cell-based; conditions: Homo sapiens, MCF7, 48 h; read-out: IC50
HeLa [6] = assay: Induction of cell cycle arrest in human HeLa cells assessed reduction in G2/M phase accumulation at 16 uM by 33342 propidium iodide based flow cytometry relative to untreated control; assay type: functional; conditions: TDE = time-dependent effect; how it was run: as §2
HeLa [7] = assay: Induction of apoptosis in human HeLa cells assessed increase in apoptotic nuclei formation at 8 uM incubated for 12 hrs by Hoechst 33342 staining based fluorescence microscopy; assay type: functional
HeLa [8] = assay: Induction of apoptosis in human HeLa cells assessed as increase in caspase-3 activity by measuring pNA release level at 8 uM incubated for 4 hrs using c-DEVD-pNA substrate by colorimetric assay; assay type: functional; how it was run: as §1
Vero [9] = assay: Cytotoxicity against African green monkey Vero cells assessed as reduction in cell viability using compound addition to cell culture cells in log phase of growth and incubated for 48 hrs by MTT assay; assay type: cell-based, Chlorocebus sabaeus; conditions: Chlorocebus sabaeus, Vero, 48 h; read-out: IC50
HeLa [10] = assay: Induction of apoptosis in human HeLa cells assessed as increase in caspase-3 activity by measuring pNA release level at 24 uM incubated for 8 hrs using c-DEVD-pNA substrate by colorimetric assay; assay type: functional; how it was run: as §1
A549 [11] = assay: Cytotoxicity against human A549 cells assessed as reduction in cell viability using compound addition to cell culture cells in log phase of growth and incubated for 48 hrs by MTT assay; assay type: functional, cell-based; conditions: Homo sapiens, A549, 48 h; read-out: IC50
HeLa [12] = assay: Induction of late apoptosis in human HeLa cells at 8 uM incubated for 1 hr by annexin V and propidium iodide staining based flow cytometry; assay type: functional, cell-based
HeLa [13] = assay: Induction of apoptosis in human HeLa cells assessed as increase in caspase-3 activity by measuring pNA release level at 32 uM incubated for 4 hrs using c-DEVD-pNA substrate by colorimetric assay; assay type: functional; how it was run: as §1
A549 [14] = assay: Cytotoxicity against human A549 cells assessed as reduction in cell viability using compound addition to cell culture cells in lag phase of growth and incubated for 48 hrs by MTT assay; assay type: functional, cell-based; conditions: Homo sapiens, A549, 48 h; read-out: IC50
HeLa [15] = assay: Cytotoxicity against human HeLa cells assessed as reduction in cell viability using compound addition to cell culture cells in log phase of growth and incubated for 48 hrs by MTT assay; assay type: functional, cell-based; conditions: Homo sapiens, HeLa, 48 h; read-out: IC50
Vero [16] = assay: Cytotoxicity against African green monkey Vero cells assessed as reduction in cell viability using compound addition to cell culture cells in lag phase of growth and incubated for 48 hrs by MTT assay; assay type: cell-based, Chlorocebus sabaeus; conditions: Chlorocebus sabaeus, Vero, 48 h; read-out: IC50
[17] = Selectivity index, ratio of IC50 for African green monkey Vero cells to IC50 for human HeLa cells; assay type: toxicity; conditions: Vero cells and HeLa cells, read-out: Ratio IC50
HeLa [18] = assay: Induction of cell cycle arrest in human HeLa cells assessed increase in subG1 phase accumulation at 16 uM by 33342 propidium iodide based flow cytometry relative to untreated control; assay type: functional; conditions: TDE = time-dependent effect; how it was run: as §2
MCF7 [19] = assay: Cytotoxicity against human MCF7 cells assessed as reduction in cell viability using compound addition to cell culture cells in lag phase of growth and incubated for 48 hrs by MTT assay; assay type: functional, cell-based; conditions: Homo sapiens, MCF7, 48 h; read-out: IC50
HeLa [20] = assay: Induction of apoptosis in human HeLa cells assessed as increase in caspase-3 activity by measuring pNA release level at 24 uM incubated for 4 hrs using c-DEVD-pNA substrate by colorimetric assay; assay type: functional; how it was run: as §1
HeLa [21] = assay: Induction of cell cycle arrest in human HeLa cells assessed accumulation at G2/M phase at 16 uM incubated for 24 hrs by 33342 propidium iodide based flow cytometry relative to untreated control; assay type: functional; conditions: in the assay text read “accumulation at sub-G1 phase” for “accumulation at G2/M phase”; how it was run: as §2
HeLa [22] = assay: Induction of early apoptosis in human HeLa cells at 4 uM incubated for 1 hr by annexin V and propidium iodide staining based flow cytometry; assay type: functional, cell-based
HeLa [23] = assay: Induction of apoptosis in human HeLa cells assessed increase in DNA fragmentation at 16 uM incubated for 12 hrs by ethidium bromide staining based agarose gel electrophoresis; assay type: functional, cell-based
How it was run: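 HeLa cells were incubated with the compounds at varying concentrations for 12 or 24 h. Controls were DMSO (solvent) and staurosporine 2 µM (positive). Adherent and floating cells were pooled, centrifuged at 500 g and washed twice in cold PBS. Genomic DNA was extracted with a kit, run on 1.8% agarose, stained with ethidium bromide and viewed under UV.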

HeLa [24] = assay: Induction of apoptosis in human HeLa cells assessed as increase in caspase-3 activity by measuring pNA release level at 12 uM incubated for 4 hrs using c-DEVD-pNA substrate by colorimetric assay; assay type: functional; how it was run: as §1
HeLa [25] = assay: Induction of cell cycle arrest in human HeLa cells assessed increase in hypoploid phase accumulation at 24 uM incubated for 12 hrs by […] propidium iodide based flow cytometry relative to untreated control; assay type: functional

In the case of `CC1=C(COC(=O)c2ccccc2)C(=O)O[C@@H]([C@@H](C)[C@H]2CC[C@H]3[C@@H]4C[C@H]5O[C@]56[C@@H](O)C=CC(=O)[C@]6(C)[C@H]4CC[C@]23C)C1`, the IC50 (HeLa [1]) is reported as 0.8 µM, the “fold change (FC)” value (HeLa [2]) is reported as 4 - 6 and the Activity (HeLa [3]) is reported as 0.67 nmol/min/mL. For the same compound, the “fold change (FC)” value (HeLa [4]) was 2, the IC50 (MCF7 [5]) was 0.7 µM and the Activity (HeLa [6]) was “Tde”. For the same compound, the Activity (HeLa [7]) was 28%, the Activity (HeLa [8]) was 0.32 nmol/min/mL and the IC50 (Vero [9]) was 0.5 µM. For the same compound, the Activity (HeLa [10]) was 1.7 to 2 nmol/min/mL, the IC50 (A549 [11]) was 1.5 µM and the Activity (HeLa [12]) was “Active”. The Activity (HeLa [13]) was 0.85 nmol/min/mL, the IC50 (A549 [14]) was 1 µM and the IC50 (HeLa [15]) was 1.6 µM. For the same compound, the IC50 (Vero [16]) was 0.2 µM, the selectivity ratio [17] was 2.5 and the Activity (HeLa [18]) was “Tde”. The IC50 (MCF7 [19]) was 0.3 µM, the Activity (HeLa [20]) was 1.16 nmol/min/mL and the Activity (HeLa [21]) was 37.8%. The Activity (HeLa [22]) was “Active”, the Activity (HeLa [23]) was “Active” and the Activity (HeLa [24]) was 0.52 nmol/min/mL. The Activity (HeLa [25]) was 22.1%.
